Results published in article PMC5384874 (Medicinal chemistry (Shariqah (United Arab Emirates)), 2017).

Experiments:
Type in all cases: cell-based, human
MCF-7 = experiment: Cytotoxicity assay, CCK-8 method, MCF-7; details: read-out: IC50, cytotoxicity against MCF-7; MCF-7, CCK-8, 24 h incubation
Procedure, shortened: (§1)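 Cells grown in RPMI with 10% fetal bovine serum, penicillin (100 U/mL) and streptomycin (50 μg/mL), seeded in 96-well plates at […]. Test compound added at increasing concentrations; untreated cells as control. Incubated 24 h at 37 °C, 5% CO2, humidified. CCK-8 added, 2 h at 37 °C, read with europium detection protocol. IC50 versus DMSO-treated wells by logit method, at least three independent tests.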

HeLa = experiment: Cytotoxicity assay, CCK-8 method, HeLa; details: read-out: IC50, cytotoxicity against HeLa, CCK-8, 24 h incubation
Procedure, shortened: as §1

A549 = experiment: Cytotoxicity assay, CCK-8 method, A549; details: read-out: IC50, cytotoxicity against A549; A549, CCK-8, 24 h incubation
Procedure, shortened: as §1

phylactones F/G [5/6]
IC50 (MCF-7): 5.2 µM
IC50 (HeLa): 9.6 µM
IC50 (A549): 7.8 µM
